inhibition, Activity and IC50 data for 9 compounds are collected here from ChEMBL document CHEMBL4033710, “Synthesis and biological evaluation of kresoxim-methyl analogues as novel inhibitors of hypoxia-inducible factor (HIF)-1 accumulation in cancer cells” (Bioorg Med Chem Lett, 2017).

Common to all, as to type: functional, cell-based
Assay [1] relates to HCT-116. Nature of the assay: Inhibition of hypoxia-induced HIF1-alpha accumulation in human HCT116 cells after 6 hrs by immunoblot analysis. The gist of the method: (§1)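 HCT116 cells incubated under hypoxia for 6 h with each compound. HIF-1α protein was detected by immunoblot with specific antibodies, using β-tubulin as loading reference.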
On the technique in general: In western blotting, separated proteins are transferred to a membrane and probed.

Assay [2] relates to HCT-116. Nature of the assay: Increase in intracellular oxygen content in human HCT116 cells at 5 uM after 6 hrs under hypoxic-condition by mono azo rhodamine/Nuclear-ID Red DNA staining based fluorescence assay. The gist of the method: (§2)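 HCT116 cells treated with compound for 6 h under hypoxia and loaded with the hypoxia-sensitive probe mono azo rhodamine (MAR). MAR fluoresces when its azo group is reduced in hypoxia. Nuclei were counterstained with NUCLEAR-ID Red. The value is the MAR/NUCLEAR-ID fluorescence intensity ratio, compared against a hypoxia control by significance testing.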

In assay [3] the test system is HCT-116. Nature of the assay: Cytotoxicity against human HCT116 cells at 0.625 to 10 uM after 72 hrs under hypoxic condition by methylene blue staining based assay.
Assay [4] relates to HCT-116. Nature of the assay: Cytotoxicity against human HCT116 cells after 72 hrs by methylene blue staining based assay. To be noted: HCT-116, 72 h. The gist of the method: (§3)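 HCT116 cells exposed to each analogue for 72 h. Viability read out by methylene blue staining.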
Assay [5] relates to HCT-116. Nature of the assay: Increase in intracellular oxygen content in human HCT116 cells after 6 hrs under hypoxic-condition by mono azo rhodamine/ Nuclear-ID Red DNA staining based fluorescence assay. The gist of the method: as §2
The subject of assay [6] is HCT-116. Nature of the assay: Inhibition of hypoxia-induced HIF1-alpha accumulation in human HCT116 cells at 5 uM after 6 hrs by immunoblot analysis. The gist of the method:
as §1

Assay [7] concerns HCT-116. Nature of the assay: Cytotoxicity against human HCT116 cells at 0.625 to 10 uM after 72 hrs by methylene blue staining based assay. The gist of the method:
as §3

Activity calls are given as the source filed them. No cut-off for these calls is given here.

Regarding `C=Cc1ccc(COc2cccc(OCc3ccccc3/C(=N\OC)C(=O)OC)c2)cc1`, the inhibition result in assay [1] was “Dose-dependent effect”. Further, the result in assay [2] and in assay [3] was Active. For the same compound, the half-inhibitory concentration (IC50) in assay [4] came out at 1.26 µM.
As for `CO/N=C(/C(=O)OC)c1ccccc1COc1cccc(O)c1`, the outcome in assay [2] was Active.
As for `CO/N=C(/C(=O)OC)c1ccccc1COc1cccc(OCc2ccc(Cl)cc2)c1`, the inhibition entry in assay [1] is “Dose-dependent effect”. Also, the Activity entry in assay [5] was “Dose-dependent effect”. Further, the outcome in assay [3] was Active. This compound had an IC50 in assay [4] of 1.62 µM.
In the case of `CO/N=C(/C(=O)OC)c1ccccc1COc1cccc(OCc2cc(C(F)(F)F)cc(C(F)(F)F)c2)c1`, the inhibition result in assay [1] is “Dose-dependent effect”. Besides, the result in assay [2] and in assay [3] was Active. Also, half-maximal inhibition in assay [4] (IC50) was put at 1.36 µM.
Take `CO/N=C/c1cccc(OCc2ccccc2/C(=N\OC)C(=O)OC)c1`: the result in assay [2] was Active.
With `CO/N=C(\C)c1cccc(OCc2ccccc2/C(=N\OC)C(=O)OC)c1`, in assay [2], the outcome was Active.
With `CO/N=C/c1ccc(OC)c(OCc2ccccc2/C(=N\OC)C(=O)OC)c1`, in assay [2], the result was Active.
As to `CO/N=C(/C(=O)OC)c1ccccc1COc1cccc(OCC#N)c1`, in assay [6], the inhibition result is “inactive”. Moreover, the outcome in assay [7], in assay [2] and in assay [3] was inactive.
For the compound `CO/N=C(/C(=O)OC)c1ccccc1COc1cccc(OCc2ccccc2)c1`, the result in assay [2] was Active.

What is called IC50 is the concentration at which inhibition is half-maximal. High values mean weaker potency in that assay, low ones greater potency in that assay.
